From ChEMBL document CHEMBL1121426, “Structure-activity study of antiulcerous and antiinflammatory drugs by discriminant analysis” (J Med Chem, 1980)

Key:
[1] = Partition coefficient (logP); type: physicochemical; details: octanol/water
[2] = tested on: Rattus norvegicus; assay: Antiulcer activity in rat at the dose of 20 mg/kg administered intraperitoneally.; type: functional; details: ip, route intraperitoneal
Method in brief: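 Pyloric ligation was done under ether on Wistar-King rats (200-250 g, 10 per group) fasted 24 h. Drug was suspended at 10 mg/mL in 0.9% saline with a trace of Tween 80 and given ip at 20 mg/kg; controls received saline. Forestomach ulcers were scored macroscopically 18 h later as an ulcer index. Percent inhibition was taken versus the mean control index; error <±10%.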

[3] = tested on: Rattus norvegicus; assay: Tested for inhibition of edema growth in rat; type: functional; parameters: concentration or dose not given beside the values
Method in brief: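 Carrageenin paw edema in male Wistar rats (120-150 g, 10 per group). Dosing was oral, as 1% suspensions in 0.5% aqueous Na-CMC: phenylacetic acids at 100 mg/kg, aminouracils at 200 mg/kg. Paw volume was read by mercury displacement before and 3 h after injection. Percent inhibition of mean swelling was taken versus control; error <±10%.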

| SMILES | logP [1] | inhibition in vivo at 20 mg/kg [2] | Inhibition [3] |
| --- | --- | --- | --- |
| O=C(O)Cc1cccc(F)c1 | 1.59 | – | 0% |
| Cc1cccc(CC(=O)O)c1 | 1.89 | – | 0% |
| C=CCn1c(C)c(N(C)C)c(=O)n(-c2ccccc2)c1=O | 1.44 | – | 54% |
| COc1cc(CC(=O)O)cc(C(C)C)c1 | 2.75 | – | 10% |
| CCCCOc1cc(C)cc(CC(=O)O)c1 | 3.38 | – | 3% |
| CCOc1cccc(CC(=O)O)c1 | 1.88 | – | 17% |
| O=C(O)Cc1cc(O)cc(-c2ccccc2)c1 | 2.75 | – | 14% |
| CCN(CC)c1c(C)n(C)c(=O)n(-c2ccccc2)c1=O | 2.11 | – | 45% |
| COc1cc(CC(=O)O)cc(C2CCCCC2)c1 | 3.66 | – | 35% |
| COc1cc(CC(=O)O)cc(-c2ccc(F)cc2)c1 | 3.5 | – | 74% |
| Cc1c(N(C)C)c(=O)n(C)c(=O)n1C | 0.99 | – | 37% |
| Cc1c(N(C)C)c(=O)[nH]c(=O)n1-c1ccccc1 | 1.4 | – | 35% |
| Cc1c(N(C)C)c(=O)n(C)c(=O)n1-c1ccccc1 | 1.19 | – | 65% |
| C=CCN(CC=C)c1c(C)n(-c2ccccc2)c(=O)n(C)c1=O | 2.59 | – | 46% |
| COc1ccc(-n2c(C)c(N(C)C)c(=O)n(C)c2=O)cc1 | 1.96 | – | 41% |
| Cc1c(N(C)C)c(=O)n(-c2ccccc2)c(=O)n1C | 1.3 | – | 44% |
| Cc1c(N(C)C)c(=O)n(CCO)c(=O)n1-c1ccccc1 | 1.12 | – | 34% |
| COc1cc(CC(=O)O)cc(-c2ccc(C)cc2)c1 | 3.72 | – | 23% |
| Cc1cc(CC(=O)O)cc(OCC(C)C)c1 | 3.33 | – | 13% |
| Cc1c(N(C)C)c(=O)n(-c2ccccc2)c(=O)n1CCO | 0.85 | – | 31% |
| CCN(CC)c1c(C)n(-c2ccccc2)c(=O)n(CC)c1=O | 2.78 | – | 53% |
| COc1ccc(-c2cc(CC(=O)O)cc(OC)c2)cc1 | 3.28 | – | 13% |
| COc1cc(C)cc(CC(=O)O)c1 | 1.94 | – | 6% |

| SMILES | logP [1] | inhibition in vivo at 20 mg/kg [2] | Inhibition [3] |
| --- | --- | --- | --- |
| O=C(O)Cc1cc(O)cc(-c2ccc(Cl)cc2)c1 | 3.42 | – | 14% |
| O=C(O)Cc1cccc([N+](=O)[O-])c1 | 1.34 | – | 0% |
| COc1cc(CC(=O)O)cc(-c2ccccc2)c1 | 3.3 | – | 68% |
| CCN(CC)c1c(C)n(CC)c(=O)n(-c2ccccc2)c1=O | 2.2 | – | 57% |
| Cc1c(N2CCCCC2)c(=O)n(-c2ccccc2)c(=O)n1C | 2.76 | – | 27% |
| Nc1nc(N)nc(-c2ccc(Cl)cc2)n1 | – | 69% | – |
| Cc1c(N2CCOCC2)c(=O)n(-c2ccccc2)c(=O)n1C | 0.69 | – | 35% |
| O=C(O)Cc1cccc(Br)c1 | 2.36 | – | 0% |
| CCCNc1c(C)n(C)c(=O)n(-c2ccccc2)c1=O | 1.2 | – | 64% |
| CCn1c(=O)c(N(C)C)c(C)n(-c2ccccc2)c1=O | 2.29 | – | 51% |
| CCCCNc1c(C)n(C)c(=O)n(-c2ccccc2)c1=O | 1.69 | – | 48% |
| Cc1c(N(C)C)c(=O)n(C)c(=O)n1-c1ccc(Cl)cc1 | 2.32 | – | 41% |
| O=C(O)Cc1cccc(Cl)c1 | 1.59 | – | 0% |
| CCN(CC)c1c(C)n(-c2ccccc2)c(=O)n(C)c1=O | 2.19 | – | 46% |
| Cc1c(NCC(C)C)c(=O)n(-c2ccccc2)c(=O)n1C | 1.48 | – | 58% |
| CCCNc1c(C)n(-c2ccccc2)c(=O)n(C)c1=O | 1.7 | – | 45% |
| C=CCn1c(=O)c(N(C)C)c(C)n(-c2ccccc2)c1=O | 1.98 | – | 75% |
| Cc1c(N2CCOCC2)c(=O)n(C)c(=O)n1C1CCCCC1 | 2.39 | – | 44% |
| COc1cc(CC(=O)O)cc(-c2ccccc2Cl)c1 | 3.66 | – | 75% |
| COc1cccc(CC(=O)O)c1 | 1.45 | – | -3% |
| Cc1c(N2CCCC2)c(=O)n(-c2ccccc2)c(=O)n1C | 2.26 | – | 32% |
| COc1cc(CC(=O)O)cc(-c2ccc(Cl)cc2)c1 | 3.71 | – | 66% |
| CC(C)Cc1ccc(CC(=O)O)cc1 [IBUFENAC] | 3.38 | – | 32% |

Further lines, with some results ahead:

| logP [1] | SMILES | inhibition in vivo at 20 mg/kg [2] | Inhibition [3] |
| --- | --- | --- | --- |
| 1.38 | Nc1nc(N)nc(-c2c(Cl)cccc2Cl)n1 | 54% | – |
| 2.07 | Nc1nc(N)nc(-c2ccc(Cl)cc2Cl)n1 | 100% | – |
| 4.08 | COc1cc(CC(=O)O)cc(-c2ccc(Cl)cc2Cl)c1 | – | 60% |
| 1.45 | Nc1nc(N)nc(-c2cc(F)ccc2Br)n1 | 78% | – |
| 1.38 | Nc1nc(N)nc(-c2cc(F)ccc2Cl)n1 | 78% | – |
| 1.81 | Nc1nc(N)nc(-c2cc(Cl)ccc2F)n1 | 89% | – |
| 2.27 | Nc1nc(N)nc(-c2cc(C(F)(F)F)ccc2Cl)n1 | 51% | – |
| 1.92 | Cc1ccc(-c2nc(N)nc(N)n2)cc1 | 54% | – |
| 1.53 | COc1ccc(Br)cc1-c1nc(N)nc(N)n1 | 49% | – |
| 1.85 | Nc1nc(N)nc(-c2cc(Cl)ccc2Br)n1 | 81% | – |
| 2.33 | Nc1nc(N)nc(-c2cccc(Cl)c2)n1 | 100% | – |
| 0.49 | Nc1nc(N)nc(-c2ccccc2[N+](=O)[O-])n1 | 11% | – |
| 1.41 | Nc1nc(N)nc(-c2ccccc2I)n1 | -7% | – |
| 1.57 | Nc1nc(N)nc(-c2cccc([N+](=O)[O-])c2)n1 | 85% | – |
| 1.73 | Nc1nc(N)nc(-c2cccc(F)c2)n1 | 70% | – |
| 2.67 | Nc1nc(N)nc(-c2cccc(C(F)(F)F)c2)n1 | 81% | – |
| 1.61 | Nc1nc(N)nc(-c2ccc(F)cc2)n1 | 84% | – |

| logP [1] | SMILES | inhibition in vivo at 20 mg/kg [2] | Inhibition [3] |
| --- | --- | --- | --- |
| 3.2 | Nc1nc(N)nc(-c2cccc(SC(F)(F)F)c2)n1 | 87% | – |
| 1.6 | Nc1nc(N)nc(-c2ccc([N+](=O)[O-])cc2)n1 | 41% | – |
| 1.26 | Nc1nc(N)nc(-c2ccccc2Br)n1 | 26% | – |
| 2.09 | Nc1nc(N)nc(-c2ccc(Cl)cc2Br)n1 | 96% | – |
| 1.26 | Cc1ccccc1-c1nc(N)nc(N)n1 | 28% | – |
| 1.03 | CCOc1ccccc1-c1nc(N)nc(N)n1 | -5% | – |
| 0.29 | CS(=O)(=O)c1cccc(-c2nc(N)nc(N)n2)c1 | -6% | – |
| 1.94 | Nc1nc(N)nc(-c2cc(Br)ccc2F)n1 | 100% | – |
| 2.09 | Nc1nc(N)nc(-c2cc(Br)ccc2Br)n1 | 43% | – |
| 2.16 | CSc1cccc(-c2nc(N)nc(N)n2)c1 | 49% | – |
| 1.19 | Nc1nc(N)nc(-c2ccccc2Cl)n1 | 36% | – |
| 2.44 | Nc1nc(N)nc(-c2cccc(Br)c2)n1 | 96% | – |
| 0.58 | COc1ccccc1-c1nc(N)nc(N)n1 | 1% | – |
| 2.04 | Nc1nc(N)nc(-c2cc(Br)ccc2Cl)n1 | 86% | – |
| 1.65 | CCc1ccccc1-c1nc(N)nc(N)n1 | 20% | – |
| 1.36 | Nc1nc(N)nc(-c2ccccc2)n1 [BENZOGUANAMINE] | 70% | – |
| 1.97 | Nc1nc(N)nc(-c2cc(Cl)ccc2Cl)n1 [IRSOGLADINE] | 100% | – |
